Data on 3 compounds can be found in paper PMC4445677 (Journal of the American Chemical Society, 2014).

Entries after “also recorded” stand apart in the source; their conditions may differ.

In one experiment the test system is WT-ARTD2. Nature of the experiment: Auto-ADP-ribosylation, WT-ARTD2. As to conditions: up to 250 μM. It counts as biochemical, human.
Another experiment concerns WT-ARTD1. The experiment can be described thus: Auto-ADP-ribosylation by click conjugation to biotin-azide reporter, WT-ARTD1. The format is biochemical, human. As to conditions: NAD+ analogue as substrate; up to 250 μM for 5-Et-6-a-NAD+.
Another experiment deals with WT-ARTD6. As to conditions: up to 250 μM.
The subject of the next experiment is KA-ARTD2. The experiment can be described thus: Auto-ADP-ribosylation, KA-ARTD2. It counts as biochemical, human. As to conditions: lysine to alanine mutant.
For experiment [1], the system named is nuclear extracts from human embryonic kidney (HEK) 293T cells. The experiment can be described thus: Labeling of ADP-ribosylation protein targets in nuclear extracts. The format is biochemical. As to conditions: HEK 293T nuclear extracts; for protein labeling in nuclear extracts, NAD+ analogue alone: endogenous ARTDs only, 5-Et-6-a-NAD+ 250 μM, 6-a-NAD+ 100 μM. The method in brief:
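Nuclear extracts from human HEK 293T cells are treated with a modified NAD+ analogue (250 μM), either alone or with added KA-ARTD1. Parent 6-a-NAD+ alone on extract serves as the positive control for ADP-ribose detection. Labelled targets are detected by click chemistry with biotin–azide and immunoblot, using a Ponceau S-stained membrane as the loading control.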

The test system of another experiment is KA-ARTD6. As to conditions: lysine to alanine mutant.
A further experiment concerns KA-ARTD1. The experiment can be described thus: Auto-ADP-ribosylation by click conjugation to biotin-azide reporter, KA-ARTD1. It counts as biochemical, human. As to conditions: NAD+ analogue as substrate; increasing concentrations.
For a further experiment, the target named is K903A ARTD1 (KA-ARTD1) (Homo sapiens, UniProt P09874, K903A). The experiment can be described thus: Inhibition of ADP-ribose transfer to Histone H1 using 6-a-NAD+. The format is biochemical.
Chain of K903A ARTD1 (KA-ARTD1) (P09874 whole entry K903A): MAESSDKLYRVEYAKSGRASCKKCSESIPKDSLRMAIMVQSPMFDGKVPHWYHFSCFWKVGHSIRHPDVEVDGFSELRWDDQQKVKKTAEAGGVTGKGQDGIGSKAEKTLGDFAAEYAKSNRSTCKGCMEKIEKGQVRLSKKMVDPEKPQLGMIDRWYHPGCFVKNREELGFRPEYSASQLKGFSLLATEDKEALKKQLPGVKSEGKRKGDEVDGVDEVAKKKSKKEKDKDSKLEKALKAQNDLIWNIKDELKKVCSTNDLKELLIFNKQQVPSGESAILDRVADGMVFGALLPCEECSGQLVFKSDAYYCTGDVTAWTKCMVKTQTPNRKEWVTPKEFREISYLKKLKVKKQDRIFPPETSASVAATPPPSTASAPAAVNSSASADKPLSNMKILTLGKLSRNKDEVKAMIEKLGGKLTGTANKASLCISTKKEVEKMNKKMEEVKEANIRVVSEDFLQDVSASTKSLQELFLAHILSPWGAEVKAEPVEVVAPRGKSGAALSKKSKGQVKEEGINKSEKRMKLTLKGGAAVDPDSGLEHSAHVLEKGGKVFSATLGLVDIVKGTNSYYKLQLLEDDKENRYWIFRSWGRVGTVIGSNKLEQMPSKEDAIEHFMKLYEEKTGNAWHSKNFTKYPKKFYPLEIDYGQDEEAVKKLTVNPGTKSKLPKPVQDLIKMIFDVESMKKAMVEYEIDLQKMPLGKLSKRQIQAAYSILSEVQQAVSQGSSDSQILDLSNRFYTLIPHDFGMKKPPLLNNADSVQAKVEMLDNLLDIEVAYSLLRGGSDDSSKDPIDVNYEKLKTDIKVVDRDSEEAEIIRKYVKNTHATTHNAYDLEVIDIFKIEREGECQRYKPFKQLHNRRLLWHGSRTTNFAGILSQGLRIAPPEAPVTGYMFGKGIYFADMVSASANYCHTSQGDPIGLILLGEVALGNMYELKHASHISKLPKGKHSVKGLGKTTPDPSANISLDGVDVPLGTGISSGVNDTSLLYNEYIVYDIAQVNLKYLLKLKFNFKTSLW
The target in experiment [2] is wild-type ARTD1 (WT-ARTD1) (Homo sapiens, UniProt P09874). The experiment is described as above. It counts as biochemical.
Chain of wild-type ARTD1 (WT-ARTD1) (P09874 whole entry): as the sequence (P09874 whole entry K903A) above, with A903K counted along it

With 5-Et-6-a-NAD^+, the “modification of WT-ARTD2” value in the experiment with WT-ARTD2 was “no modification”. Besides, in the experiment on WT-ARTD1, the “auto-ADPr (modification) of WT-ARTD1” value is on record as “no modification of WT-ARTD1 was detected”. For the same compound, the “modification of WT-ARTD6” value in the experiment on WT-ARTD6 is reported as “no modification”. The “modification of KA-ARTD2” value with KA-ARTD2 is recorded as “conferred sensitivity”. Besides, in experiment [1] (250 μM plus KA-ARTD1), the “protein labeling in nuclear extracts in the presence of KA-ARTD1” value is listed as “extensive labeling”. The “protein labeling in nuclear extracts, NAD+ analogue alone” value in experiment [1] is given as “no labeling was detected”. In addition, in the experiment on KA-ARTD6, the “modification of KA-ARTD6” value is “conferred sensitivity”. Further, the “auto-ADPr (modification) of KA-ARTD1” value in the experiment on KA-ARTD1 is “only mono-ADPr of KA-ARTD1; also recorded: resulted in auto-ADPr of KA-ARTD1”.

Take “6-alkyne-NAD^+ [6-a-NAD^+, reference compound]”: in the experiment on WT-ARTD1, the “auto-ADPr (modification) of WT-ARTD1” value is listed as “extensive poly-ADPr of WT-ARTD1”. Besides, the “protein labeling in nuclear extracts, NAD+ analogue alone” value in experiment [1] was “labeling of several proteins”. The “auto-ADPr (modification) of KA-ARTD1” value in the experiment on KA-ARTD1 was “only mono-ADPr of KA-ARTD1”.

By IC50 is commonly meant the midpoint of a concentration-inhibition curve. `CCc1cncc(C(N)=O)c1` [5-ethyl-nicotinamide]: the values for the IC50 (against K903A ARTD1 (KA-ARTD1); in [2]) were 165 ± 11 µM and 2360 ± 368 µM, respectively. Besides, the “selectivity for KA-ARTD1 over WT-ARTD1” value on K903A ARTD1 (KA-ARTD1) (ratio of IC50 values WT-ARTD1 / KA-ARTD1) is reported as 14 fold.
